In assay [1] the test system is CT26, HCT116 and SW620 cells. Nature of the assay: Western blotting of HIF-1α, PD-L1, HMGA1, p-Erk and p-Akt expression. It is filed as cell-based. Put shortly:
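Cells were exposed to a range of test compound concentrations and then lysed in RIPA buffer containing 1% protease and 2% phosphatase inhibitors. Total lysate (20 μg protein per lane) was run on SDS-PAGE and transferred to PVDF. Membranes were blocked in 5% milk/TBST, incubated with primary antibodies overnight at 4 °C, then with an HRP-labelled secondary antibody for 2 h at room temperature.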
For orientation: A western blot detects proteins with antibodies after separation by electrophoresis.

The test system of the next assay is HCT116 and CT26 cells. Nature of the assay: Immunogenic cell death: immunofluorescence of CRT and HMGB1. It is filed as cell-based. As to conditions: 100 nmol/L.

Consider one substance from article PMC9279713 (Acta Pharmaceutica Sinica. B, 2021).

For the substance deoxybouvardin [RA-V], in assay [1] (CT26, HCT116 and SW620 cells), the HMGA1 expression entry was “inhibited significantly”; the “p-Akt and p-Erk expression” value is “decreased”. Also, the PD-L1 expression entry in assay [1] (CT26 cells, different concentrations) is listed as “down-regulated PD-L1 expression remarkably”. Moreover, the “ICD effect: pre-apoptotic CRT exposure to membrane surface” value in the assay on HCT116 and CT26 cells is “failed to elicit significant pre-apoptotic CRT exposure”.
